Active and inactive are the calls of the source. The calls are words filed in the database; no cut-off is given here.
Key:
[1] = Agonist activity at alpha3beta4* nAChR in human SH-SY5Y cells after 9.5 mins by 86Rb+ efflux assay; format: cell-based
Outline: (§1)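 86Rb+ efflux: cells loaded with ~350,000 cpm 86Rb+ at least 4 h (typically overnight), rinsed with efflux buffer pH 7.4 (130 mM NaCl, 5.4 mM KCl, 2 mM CaCl2, 50 mM HEPES, 5 mM glucose). Test drug alone applied 9.5 min. Efflux normalized, after nonspecific subtraction, to specific efflux of fully efficacious carbamylcholine control; nonspecific defined with carbamylcholine plus mecamylamine; EC50 derived.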

[2] = molecular target: T1, Acetylcholine receptor; alpha1/beta1/delta/gamma (Homo sapiens, UniProt P02708+P07510+P11230+Q07001); assay: Agonist activity at alpha1beta1gammadelta nAChR in human TE671/RD cells after 9.5 mins by 86Rb+ efflux assay; format: cell-based; outline: as §1
[3] = Antagonist activity at alpha3beta4* in human SH-SY5Y cells assessed as reduction in carbamylcholine induced 86Rb+ efflux preincubated for 10 mins followed by carbamylcholine addition measured after 5 mins by Cherenkov counting; format: cell-based
Outline: (§2)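 Same 86Rb+-loaded cells and pH 7.4 efflux buffer. Cells lysed in 0.1 M NaOH/0.1% SDS and Cerenkov counted. Specific efflux = total minus nonspecific (mecamylamine-blocked); inactivation IC50 derived from inhibition of carbamylcholine response.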

[4] = molecular target: T1, Acetylcholine receptor; alpha1/beta1/delta/gamma; assay: Antagonist activity at alpha1beta1gammadelta nAChR in human TE671/RD cells assessed as reduction in carbamylcholine induced 86Rb+ efflux preincubated for 10 mins followed by carbamylcholine addition measured after 5 mins by Cherenkov counting; format: cell-based; outline: as §2
[5] = molecular target: Neuronal acetylcholine receptor; alpha4/beta4 (Rattus norvegicus, UniProt P09483+P12392); assay: Displacement of [3H]epibatidine from rat alpha4beta4 nAChR by liquid scintillation counting; format: protein-complex assay
Chain of Neuronal acetylcholine receptor; alpha4/beta4 (P09483 whole entry): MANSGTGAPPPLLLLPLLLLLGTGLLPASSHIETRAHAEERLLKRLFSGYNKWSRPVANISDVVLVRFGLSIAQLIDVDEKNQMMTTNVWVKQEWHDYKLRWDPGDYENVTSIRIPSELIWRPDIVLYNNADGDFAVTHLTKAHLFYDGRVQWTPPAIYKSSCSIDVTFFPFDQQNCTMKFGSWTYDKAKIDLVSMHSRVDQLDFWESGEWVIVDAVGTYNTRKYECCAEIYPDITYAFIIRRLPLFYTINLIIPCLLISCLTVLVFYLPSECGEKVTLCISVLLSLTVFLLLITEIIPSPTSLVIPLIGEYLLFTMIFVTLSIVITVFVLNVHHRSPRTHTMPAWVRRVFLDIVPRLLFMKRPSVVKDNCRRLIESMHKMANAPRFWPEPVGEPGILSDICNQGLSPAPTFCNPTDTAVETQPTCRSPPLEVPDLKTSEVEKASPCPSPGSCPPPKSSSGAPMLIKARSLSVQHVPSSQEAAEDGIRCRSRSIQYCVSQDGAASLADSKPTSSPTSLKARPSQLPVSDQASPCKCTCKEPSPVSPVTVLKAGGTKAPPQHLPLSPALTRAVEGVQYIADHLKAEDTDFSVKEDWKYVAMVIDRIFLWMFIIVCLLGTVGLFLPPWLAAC
Chain of Neuronal acetylcholine receptor; alpha4/beta4 (P12392 whole entry): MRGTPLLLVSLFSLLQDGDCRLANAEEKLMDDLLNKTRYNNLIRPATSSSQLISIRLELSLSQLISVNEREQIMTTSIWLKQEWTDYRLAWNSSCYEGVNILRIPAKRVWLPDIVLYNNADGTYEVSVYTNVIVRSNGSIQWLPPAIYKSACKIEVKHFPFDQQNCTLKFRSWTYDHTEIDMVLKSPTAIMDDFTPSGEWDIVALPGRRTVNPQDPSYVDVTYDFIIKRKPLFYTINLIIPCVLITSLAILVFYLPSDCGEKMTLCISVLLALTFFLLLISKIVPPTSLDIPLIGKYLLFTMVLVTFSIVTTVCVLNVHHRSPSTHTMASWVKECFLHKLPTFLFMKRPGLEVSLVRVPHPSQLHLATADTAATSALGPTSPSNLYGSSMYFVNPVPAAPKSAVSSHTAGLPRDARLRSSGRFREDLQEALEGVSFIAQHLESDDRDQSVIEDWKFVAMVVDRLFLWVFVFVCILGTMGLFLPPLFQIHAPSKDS

[6] = molecular target: Neuronal acetylcholine receptor; alpha2/beta4 (Rattus norvegicus, UniProt P12389+P12392); assay: Displacement of [3H]epibatidine from rat alpha2beta4 nAChR by liquid scintillation counting; format: protein-complex assay
Chain of Neuronal acetylcholine receptor; alpha2/beta4 (P12389 whole entry): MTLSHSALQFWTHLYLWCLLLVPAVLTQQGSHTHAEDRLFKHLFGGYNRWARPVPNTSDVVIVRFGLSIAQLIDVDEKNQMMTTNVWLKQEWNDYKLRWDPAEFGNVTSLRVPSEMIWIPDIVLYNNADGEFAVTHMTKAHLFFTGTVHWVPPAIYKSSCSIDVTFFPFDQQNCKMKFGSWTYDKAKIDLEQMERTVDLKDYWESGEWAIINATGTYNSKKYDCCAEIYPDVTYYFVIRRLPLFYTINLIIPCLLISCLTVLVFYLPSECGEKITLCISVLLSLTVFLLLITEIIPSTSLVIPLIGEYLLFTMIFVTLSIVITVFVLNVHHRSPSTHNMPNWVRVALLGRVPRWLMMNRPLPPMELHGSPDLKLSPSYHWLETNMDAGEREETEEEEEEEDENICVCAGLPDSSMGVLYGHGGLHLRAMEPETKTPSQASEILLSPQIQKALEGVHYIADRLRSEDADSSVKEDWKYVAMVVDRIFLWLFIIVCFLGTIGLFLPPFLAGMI
Chain of Neuronal acetylcholine receptor; alpha2/beta4 (P12392 whole entry): as the sequence (P12392 whole entry) above

[7] = molecular target: Neuronal acetylcholine receptor; alpha2/beta2 (Rattus norvegicus, UniProt P12389+P12390); assay: Displacement of [3H]epibatidine from rat alpha2beta2 nAChR by liquid scintillation counting; format: protein-complex assay
Chain of Neuronal acetylcholine receptor; alpha2/beta2 (P12389 whole entry): as the sequence (P12389 whole entry) above
Chain of Neuronal acetylcholine receptor; alpha2/beta2 (P12390 whole entry): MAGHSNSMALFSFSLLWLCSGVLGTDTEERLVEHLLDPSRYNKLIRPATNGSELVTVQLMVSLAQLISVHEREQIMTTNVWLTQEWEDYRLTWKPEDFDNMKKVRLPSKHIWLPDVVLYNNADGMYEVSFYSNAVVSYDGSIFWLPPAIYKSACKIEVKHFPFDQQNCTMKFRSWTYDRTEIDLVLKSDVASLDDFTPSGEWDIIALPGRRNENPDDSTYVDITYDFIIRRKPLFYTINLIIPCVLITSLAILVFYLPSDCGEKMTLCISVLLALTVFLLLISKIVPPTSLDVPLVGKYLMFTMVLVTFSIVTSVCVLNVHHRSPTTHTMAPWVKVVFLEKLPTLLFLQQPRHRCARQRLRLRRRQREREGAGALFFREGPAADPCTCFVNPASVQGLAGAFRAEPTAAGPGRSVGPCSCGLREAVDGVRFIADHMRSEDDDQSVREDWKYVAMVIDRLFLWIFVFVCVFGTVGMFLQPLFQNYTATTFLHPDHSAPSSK

[8] = molecular target: Neuronal acetylcholine receptor; alpha3/beta2 (Rattus norvegicus, UniProt P04757+P12390); assay: Displacement of [3H]epibatidine from rat alpha3beta2 nAChR by liquid scintillation counting; format: protein-complex assay
Chain of Neuronal acetylcholine receptor; alpha3/beta2 (P04757 whole entry): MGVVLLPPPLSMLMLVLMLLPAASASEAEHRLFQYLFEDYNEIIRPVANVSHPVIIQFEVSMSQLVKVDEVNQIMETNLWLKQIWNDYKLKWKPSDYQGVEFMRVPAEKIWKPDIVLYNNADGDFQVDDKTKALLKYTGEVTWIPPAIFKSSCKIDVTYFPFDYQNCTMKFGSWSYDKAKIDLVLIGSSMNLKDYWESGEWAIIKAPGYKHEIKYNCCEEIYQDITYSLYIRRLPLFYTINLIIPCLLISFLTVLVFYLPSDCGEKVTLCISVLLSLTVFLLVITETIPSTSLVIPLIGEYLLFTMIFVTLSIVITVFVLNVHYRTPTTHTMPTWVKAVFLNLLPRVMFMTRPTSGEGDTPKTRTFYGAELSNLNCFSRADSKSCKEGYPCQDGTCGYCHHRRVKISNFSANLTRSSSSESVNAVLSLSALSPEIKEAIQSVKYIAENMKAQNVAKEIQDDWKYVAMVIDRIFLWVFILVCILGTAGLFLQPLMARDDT
Chain of Neuronal acetylcholine receptor; alpha3/beta2 (P12390 whole entry): as the sequence (P12390 whole entry) above

[9] = Antidepressant activity in C57BL6 mouse at 10 mg/kg, ip administered 15 mins prior to testing by SmartCube automated system based method; format: functional, organism-based
Outline: (§3)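 Male C57 BL6 mice, group-housed 4 per cage, 22 °C, 12 h light-dark. Compound dissolved in water, given i.p. at 10 mL/kg, 15 min before automated SmartCube session; behaviour captured by digital video and classified by computer algorithms into a behavioural signature.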

[10] = molecular target: Neuronal acetylcholine receptor; alpha4/beta2 (Rattus norvegicus, UniProt P09483+P12390); assay: Displacement of [3H]epibatidine from rat alpha4beta2 nAChR by liquid scintillation counting; format: protein-complex assay
Chain of Neuronal acetylcholine receptor; alpha4/beta2 (Rattus norvegicus, UniProt P09483+P12390) (P09483 whole entry): as the sequence (P09483 whole entry) above
Chain of Neuronal acetylcholine receptor; alpha4/beta2 (Rattus norvegicus, UniProt P09483+P12390) (P12390 whole entry): as the sequence (P12390 whole entry) above

[11] = molecular target: T2, Neuronal acetylcholine receptor; alpha4/beta2 (Homo sapiens, UniProt P17787+P43681); assay: Agonist activity at human (alpha4beta2 )2alpha4 expressed in human SH-EP1 cells after 9.5 mins by 86Rb+ efflux assay relative to carbamylcholine; format: cell-based
T2 sequence (P17787 whole entry): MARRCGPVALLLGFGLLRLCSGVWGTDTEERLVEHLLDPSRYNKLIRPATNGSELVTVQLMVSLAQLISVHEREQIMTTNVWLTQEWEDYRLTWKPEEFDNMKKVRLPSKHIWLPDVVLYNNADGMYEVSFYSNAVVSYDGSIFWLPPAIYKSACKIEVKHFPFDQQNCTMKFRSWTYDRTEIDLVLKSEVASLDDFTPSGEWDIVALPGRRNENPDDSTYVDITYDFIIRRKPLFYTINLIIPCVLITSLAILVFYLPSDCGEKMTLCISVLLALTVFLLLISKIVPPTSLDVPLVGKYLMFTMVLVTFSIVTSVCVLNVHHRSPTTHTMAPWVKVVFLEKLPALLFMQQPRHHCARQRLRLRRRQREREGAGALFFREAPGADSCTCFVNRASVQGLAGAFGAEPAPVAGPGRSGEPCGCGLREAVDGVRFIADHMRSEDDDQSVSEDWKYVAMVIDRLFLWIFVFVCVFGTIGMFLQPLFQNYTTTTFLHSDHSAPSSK
T2 sequence (P43681 whole entry): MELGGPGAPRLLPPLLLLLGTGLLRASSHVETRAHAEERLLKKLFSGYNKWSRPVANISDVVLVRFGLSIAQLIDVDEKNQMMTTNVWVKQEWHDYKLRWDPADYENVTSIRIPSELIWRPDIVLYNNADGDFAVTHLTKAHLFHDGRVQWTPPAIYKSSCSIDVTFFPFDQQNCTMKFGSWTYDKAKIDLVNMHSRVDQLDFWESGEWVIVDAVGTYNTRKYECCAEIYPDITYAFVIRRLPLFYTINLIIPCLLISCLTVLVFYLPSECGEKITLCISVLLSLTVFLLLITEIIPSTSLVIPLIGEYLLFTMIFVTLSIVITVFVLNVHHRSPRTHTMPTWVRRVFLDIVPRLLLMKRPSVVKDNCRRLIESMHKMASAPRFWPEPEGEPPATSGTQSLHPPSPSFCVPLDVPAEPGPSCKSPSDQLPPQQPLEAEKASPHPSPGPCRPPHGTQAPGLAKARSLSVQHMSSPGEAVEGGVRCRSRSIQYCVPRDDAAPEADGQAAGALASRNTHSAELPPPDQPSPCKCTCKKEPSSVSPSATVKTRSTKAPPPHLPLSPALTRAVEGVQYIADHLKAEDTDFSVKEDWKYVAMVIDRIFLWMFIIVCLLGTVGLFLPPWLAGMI

[12] = molecular target: T2, Neuronal acetylcholine receptor; alpha4/beta2; assay: Agonist activity at human (alpha4beta2 )2beta2 expressed in human SH-EP1 cells after 9.5 mins by 86Rb+ efflux assay relative to carbamylcholine; format: cell-based
[13] = molecular target: T2, Neuronal acetylcholine receptor; alpha4/beta2; assay: Agonist activity at human alpha4beta2 nAChR expressed in human SH-EP1 cells after 9.5 mins by 86Rb+ efflux assay; format: cell-based
[14] = Displacement of [3H]epibatidine from rat forebrain alpha4beta2* nAChR by liquid scintillation counting
[15] = molecular target: T2, Neuronal acetylcholine receptor; alpha4/beta2; assay: Antagonist activity at human alpha4beta2 expressed in human SH-EP1 cells assessed as reduction in carbamylcholine induced 86Rb+ efflux preincubated for 10 mins followed by carbamylcholine addition measured after 5 mins by Cherenkov counting; format: cell-based; outline: as §2
[16] = molecular target: Neuronal acetylcholine receptor; alpha3/beta4 (Rattus norvegicus, UniProt P04757+P12392); assay: Displacement of [3H]epibatidine from rat alpha3beta4 nAChR by liquid scintillation counting; format: protein-complex assay
Chain of Neuronal acetylcholine receptor; alpha3/beta4 (P04757 whole entry): as the sequence (P04757 whole entry) above
Chain of Neuronal acetylcholine receptor; alpha3/beta4 (P12392 whole entry): as the sequence (P12392 whole entry) above

[17] = Antidepressant activity in C57BL6 mouse at 5 mg/kg, ip administered 15 mins prior to testing by SmartCube automated system based method; format: functional, organism-based; outline: as §3
[18] = Antidepressant activity in po dosed BALB/cJ mouse assessed as decrease in immobility time administered 30 mins and measured over 6 mins by classical Porsolt's forced swim test; format: functional, organism-based
Outline: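 Male BALB/cJ mice, 8–10 weeks, dosed po in water (10 mL/kg) at 1 and 10 mg/kg; water vehicle, sertraline 20 mg/kg ip as positive control. 30 min later placed in 1 L beaker with 12 cm of 23 °C water; immobility recorded over 6-min trial, total time analysed by ANOVA.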

[19] = molecular target: alpha3beta4 nAChR (neuronal acetylcholine receptor alpha3/beta4) (Rattus norvegicus, UniProt P04757+P12392); assay: Displacement of [3H]epibatidine from rat alpha3beta4 nAChR at 10 uM by liquid scintillation counting; settings: probe [3H]epibatidine
Chain of alpha3beta4 nAChR (neuronal acetylcholine receptor alpha3/beta4) (P04757 whole entry): as the sequence (P04757 whole entry) above
Chain of alpha3beta4 nAChR (neuronal acetylcholine receptor alpha3/beta4) (P12392 whole entry): as the sequence (P12392 whole entry) above

| SMILES | EC50 [1] [µM] | EC50 [2] [µM] | IC50 [3] [µM] | IC50 [4] [µM] | Ki [5] [µM] | Ki [6] [µM] | Ki [7] [µM] | Ki [8] [µM] | Ki [10] [µM] | Efficacy [11] [%] | Efficacy [12] [%] | EC50 [13] [µM] | Ki [14] [µM] | Efficacy [15] [%] | IC50 [15] [µM] | Ki [16] [µM] | also measured |
| --- | --- | --- | --- | --- | --- | --- | --- | --- | --- | --- | --- | --- | --- | --- | --- | --- | --- |
| COCC[C@H]1C[C@@H]1c1cncc(N2C[C@@H]3C[C@H]2CN3)c1 | > 10 | > 10 | > 10 | > 10 | 1.34 | 4.81 | 0.0031 | 0.141 |  |  |  |  |  |  |  |  |  |
| OCCc1cc(-c2cncc(N3CCCNCC3)c2)on1 | > 10 | > 10 | > 10 | > 10 | 0.0676 | 0.331 | 0.0008 | 0.042 | 0.0008 | -5 | 58 | 0.0309 | 0.0035 | 68 | 0.0508 | 8.1 | Activity [9]: Active |
| c1cncc(N2CC3CC2CN3)c1 (stereo not drawn) |  |  |  |  | 0.0077 | 0.0152 | 0.0003 | 0.0031 | 0.001 |  |  |  | 0.0008 |  |  | 0.0646 |  |
| COCC[C@H]1C[C@@H]1c1cncc(N2CCCN(C)CC2)c1 | > 10 | > 10 | > 10 | > 10 | 4.81 |  | 0.0181 | 0.681 | 0.0254 |  |  | > 1 | 0.0338 |  | > 1 |  | pEC50 ([13]; sh-ep1): < 6; pIC50 ([15]; sh-ep1): < 6 |
| COCC[C@H]1C[C@@H]1c1cncc(N2CCCNCC2)c1 | > 10 | > 10 | > 10 | > 10 | 0.151 | 0.46 | 0.0003 | 0.017 | 0.0007 | -9.3 | 81 | 0.0159 | 0.0027 | 74 | 0.016 | > 10 | Activity [17]: Active; Activity [18]: Dose-dependent effect |
| COCC[C@@H]1C[C@H]1c1cncc(N2CCCNCC2)c1 | > 10 | > 10 | > 10 | > 10 | 0.168 | 0.256 | 0.0003 | 0.0158 | 0.0005 | -5.6 | 63 | 0.0171 | 0.0027 | 79 | 0.0157 | > 10 | Activity [9]: Active |
| CN1CCCN(c2cncc(-c3cc(CCO)no3)c2)CC1 | > 10 | > 10 | > 10 | > 10 | 4.94 | > 10 | 0.0463 | 1.04 |  |  |  |  |  |  |  |  | inhibition at 10 µM [19]: < 50% |
| COCC[C@@H]1C[C@H]1c1cncc(N2C[C@@H]3C[C@H]2CN3)c1 | > 10 | > 10 | > 10 | > 10 | 8.45 |  | 0.0431 | 0.617 |  |  |  |  |  |  |  |  |  |
| c1cncc(N2CCCNCC2)c1 |  |  |  |  | 0.0716 | 0.062 | 0.0011 | 0.0051 | 0.0034 |  |  |  | 0.0033 |  |  | 0.366 |  |
